Laboratory results published in ChEMBL document CHEMBL4823330, “Piperazinyl Bicyclic Derivatives as Selective Ligands of the α2δ-1 Subunit of Voltage-Gated Calcium Channels” (ACS Med Chem Lett, 2021).
Calls of active or inactive are those of the source. The calls are words filed in the database; no cut-off is given here.

Tests used:
CYP3A4 = CYP3A4 (Homo sapiens, UniProt P08684); assay: Inhibition of recombinant CYP3A4 (unknown origin) using BFC as substrate at 1 uM measured after 30 mins in presence of NADPH generating system by fluorescence assay relative to control; format: ADME; settings: recombinant CYP3A4, probe BFC
Sequence of CYP3A4 (P08684 whole entry): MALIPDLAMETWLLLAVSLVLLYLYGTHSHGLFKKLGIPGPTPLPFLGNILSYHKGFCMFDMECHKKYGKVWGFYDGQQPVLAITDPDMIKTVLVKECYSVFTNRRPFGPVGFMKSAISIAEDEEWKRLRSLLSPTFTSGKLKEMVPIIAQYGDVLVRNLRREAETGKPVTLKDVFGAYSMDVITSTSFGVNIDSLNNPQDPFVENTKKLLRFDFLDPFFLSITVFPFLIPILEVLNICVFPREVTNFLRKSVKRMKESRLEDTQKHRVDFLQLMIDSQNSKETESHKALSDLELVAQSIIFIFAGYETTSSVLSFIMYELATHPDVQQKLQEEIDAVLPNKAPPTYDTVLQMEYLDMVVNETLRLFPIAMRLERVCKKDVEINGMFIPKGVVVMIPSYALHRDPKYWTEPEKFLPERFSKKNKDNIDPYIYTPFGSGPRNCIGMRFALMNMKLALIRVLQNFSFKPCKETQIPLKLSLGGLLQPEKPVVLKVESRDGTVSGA
In short: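 Recombinant human CYP3A4 incubated with test compound at 1 μM. 7-Benzyloxy-4-trifluoromethylcoumarin (BFC) was the probe substrate, with fluorescence read-out, reported as percent inhibition.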

[1] = target: T1, Voltage-dependent calcium channel subunit alpha-2/delta-1 (Homo sapiens, UniProt P54289); assay: Displacement of [3H]-gabapentin from human Cav alpha2delta1 expressed in CHO-K1 cell membranes incubated for 60 mins by scintillation counting method; design: species or system Membrane
T1 sequence (P54289 25-956 limits assumed): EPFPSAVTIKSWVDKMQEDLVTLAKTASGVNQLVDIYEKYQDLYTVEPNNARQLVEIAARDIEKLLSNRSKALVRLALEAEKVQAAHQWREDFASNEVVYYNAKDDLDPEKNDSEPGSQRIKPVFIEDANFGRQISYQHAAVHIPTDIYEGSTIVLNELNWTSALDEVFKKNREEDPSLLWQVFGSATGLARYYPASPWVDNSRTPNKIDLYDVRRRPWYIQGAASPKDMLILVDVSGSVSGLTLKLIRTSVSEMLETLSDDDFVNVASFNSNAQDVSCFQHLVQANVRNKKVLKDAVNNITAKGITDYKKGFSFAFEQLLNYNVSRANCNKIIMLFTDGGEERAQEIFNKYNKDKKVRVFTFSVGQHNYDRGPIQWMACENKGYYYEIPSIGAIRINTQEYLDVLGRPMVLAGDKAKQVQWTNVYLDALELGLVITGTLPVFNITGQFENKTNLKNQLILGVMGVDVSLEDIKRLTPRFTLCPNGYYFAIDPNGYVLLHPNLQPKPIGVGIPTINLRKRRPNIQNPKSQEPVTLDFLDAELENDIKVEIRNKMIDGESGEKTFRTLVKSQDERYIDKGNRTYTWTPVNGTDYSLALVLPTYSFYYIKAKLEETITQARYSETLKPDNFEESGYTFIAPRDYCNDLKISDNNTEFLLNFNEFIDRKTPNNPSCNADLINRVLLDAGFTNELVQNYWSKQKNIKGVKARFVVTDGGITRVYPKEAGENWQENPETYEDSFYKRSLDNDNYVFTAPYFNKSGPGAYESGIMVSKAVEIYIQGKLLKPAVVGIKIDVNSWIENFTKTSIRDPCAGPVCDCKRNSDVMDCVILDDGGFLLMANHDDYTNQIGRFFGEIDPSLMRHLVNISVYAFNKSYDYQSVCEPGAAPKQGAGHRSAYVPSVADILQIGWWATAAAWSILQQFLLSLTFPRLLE
T1 sequence (P54289 957-1103 limits assumed): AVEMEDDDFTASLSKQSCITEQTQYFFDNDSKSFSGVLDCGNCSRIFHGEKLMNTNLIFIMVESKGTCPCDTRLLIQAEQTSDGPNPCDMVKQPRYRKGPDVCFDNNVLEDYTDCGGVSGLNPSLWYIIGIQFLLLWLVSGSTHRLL
In short: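 Radioligand binding with [3H]-gabapentin on α2δ-1-enriched membranes from CHO-K1 cells expressing human Cav2.2/β3/α2δ1. Compounds were first screened at 10 μM. Ki was calculated for those giving more than 50% inhibition. Values are mean ± SD of two determinations.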

[2] = target: T1, Voltage-dependent calcium channel subunit alpha-2/delta-1; assay: Displacement of [3H]-gabapentin from human Cav alpha2delta1 expressed in CHO-K1 cell membranes at 10 uM incubated for 60 mins by scintillation counting method relative to control; settings: Membrane
In short: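 Human α2δ-1-enriched membranes from CHO-K1 cells stably expressing human Cav2.2/β3/α2δ1. Test compound at 10 μM competes with [3H]-gabapentin radioligand, and percent inhibition of specific binding is recorded. Compounds exceeding 50% inhibition go on to Ki determination, with Ki values given as the mean of two determinations.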

Mu-type opioid receptor = Mu-type opioid receptor (Homo sapiens, UniProt P35372); assay: Binding affinity to mu opioid receptor (unknown origin)
Sequence of Mu-type opioid receptor (P35372 whole entry): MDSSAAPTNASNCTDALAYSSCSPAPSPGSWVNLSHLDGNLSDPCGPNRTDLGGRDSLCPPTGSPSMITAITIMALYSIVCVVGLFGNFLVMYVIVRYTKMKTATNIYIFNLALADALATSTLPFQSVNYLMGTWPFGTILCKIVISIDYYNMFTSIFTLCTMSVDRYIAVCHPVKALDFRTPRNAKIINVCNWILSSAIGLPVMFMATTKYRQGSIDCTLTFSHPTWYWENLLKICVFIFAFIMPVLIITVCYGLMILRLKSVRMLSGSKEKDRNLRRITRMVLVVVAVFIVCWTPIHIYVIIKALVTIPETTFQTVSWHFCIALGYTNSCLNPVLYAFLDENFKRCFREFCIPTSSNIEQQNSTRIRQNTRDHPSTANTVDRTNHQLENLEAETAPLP

[3] = target: 5-hydroxytryptamine receptor 1A (Homo sapiens) (UniProt P08908); assay: Binding affinity to 5HT1A receptor (unknown origin)
[4] = target: Sodium-dependent dopamine transporter (Homo sapiens) (UniProt Q01959); assay: Binding affinity to dopamine transporter (unknown origin)
Sequence of Sodium-dependent dopamine transporter (Homo sapiens) (Q01959 whole entry): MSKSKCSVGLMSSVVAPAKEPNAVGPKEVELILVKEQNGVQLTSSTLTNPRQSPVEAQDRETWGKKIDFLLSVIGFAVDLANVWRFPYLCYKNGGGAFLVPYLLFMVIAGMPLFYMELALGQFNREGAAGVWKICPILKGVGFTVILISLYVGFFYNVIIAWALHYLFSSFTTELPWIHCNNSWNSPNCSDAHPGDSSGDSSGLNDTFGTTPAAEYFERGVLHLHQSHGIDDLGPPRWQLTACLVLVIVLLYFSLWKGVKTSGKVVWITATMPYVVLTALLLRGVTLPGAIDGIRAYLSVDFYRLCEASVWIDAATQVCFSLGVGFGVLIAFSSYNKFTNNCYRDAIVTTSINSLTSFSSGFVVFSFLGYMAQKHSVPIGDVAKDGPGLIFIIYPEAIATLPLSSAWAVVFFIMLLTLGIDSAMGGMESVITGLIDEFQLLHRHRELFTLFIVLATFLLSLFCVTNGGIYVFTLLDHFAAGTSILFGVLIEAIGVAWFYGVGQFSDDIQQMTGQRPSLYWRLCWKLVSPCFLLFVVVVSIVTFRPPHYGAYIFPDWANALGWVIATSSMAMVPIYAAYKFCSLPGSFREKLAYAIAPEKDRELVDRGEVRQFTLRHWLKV

[5] = target: 5-hydroxytryptamine receptor 2B (Homo sapiens) (UniProt P41595); assay: Binding affinity to 5HT2B receptor (unknown origin)
Sequence of 5-hydroxytryptamine receptor 2B (Homo sapiens) (P41595 whole entry): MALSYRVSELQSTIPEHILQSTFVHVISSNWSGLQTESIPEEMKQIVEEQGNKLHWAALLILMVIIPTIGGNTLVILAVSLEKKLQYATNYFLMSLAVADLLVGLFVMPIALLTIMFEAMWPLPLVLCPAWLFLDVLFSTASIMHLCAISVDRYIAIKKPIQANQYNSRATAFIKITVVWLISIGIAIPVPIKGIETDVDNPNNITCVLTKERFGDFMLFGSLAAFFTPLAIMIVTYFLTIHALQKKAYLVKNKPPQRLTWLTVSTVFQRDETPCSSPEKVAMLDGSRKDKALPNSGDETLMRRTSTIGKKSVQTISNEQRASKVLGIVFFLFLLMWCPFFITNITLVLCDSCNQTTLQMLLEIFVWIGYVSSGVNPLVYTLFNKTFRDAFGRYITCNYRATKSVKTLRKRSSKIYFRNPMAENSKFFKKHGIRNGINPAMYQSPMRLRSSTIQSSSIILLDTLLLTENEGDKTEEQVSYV

[6] = target: Sigma non-opioid intracellular receptor 1 (Homo sapiens) (UniProt Q99720); assay: Binding affinity to sigma 1 receptor (unknown origin)
Sequence of Sigma non-opioid intracellular receptor 1 (Homo sapiens) (Q99720 whole entry): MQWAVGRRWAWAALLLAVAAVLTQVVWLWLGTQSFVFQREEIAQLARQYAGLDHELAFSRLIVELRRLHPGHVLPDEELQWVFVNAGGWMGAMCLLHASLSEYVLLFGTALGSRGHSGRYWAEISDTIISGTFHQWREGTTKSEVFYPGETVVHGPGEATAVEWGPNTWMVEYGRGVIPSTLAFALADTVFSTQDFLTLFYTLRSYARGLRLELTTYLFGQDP

[7] = target: Sodium-dependent serotonin transporter (Homo sapiens) (UniProt P31645); assay: Binding affinity to serotonin transporter (unknown origin)
Sequence of Sodium-dependent serotonin transporter (Homo sapiens) (P31645 whole entry, looked up): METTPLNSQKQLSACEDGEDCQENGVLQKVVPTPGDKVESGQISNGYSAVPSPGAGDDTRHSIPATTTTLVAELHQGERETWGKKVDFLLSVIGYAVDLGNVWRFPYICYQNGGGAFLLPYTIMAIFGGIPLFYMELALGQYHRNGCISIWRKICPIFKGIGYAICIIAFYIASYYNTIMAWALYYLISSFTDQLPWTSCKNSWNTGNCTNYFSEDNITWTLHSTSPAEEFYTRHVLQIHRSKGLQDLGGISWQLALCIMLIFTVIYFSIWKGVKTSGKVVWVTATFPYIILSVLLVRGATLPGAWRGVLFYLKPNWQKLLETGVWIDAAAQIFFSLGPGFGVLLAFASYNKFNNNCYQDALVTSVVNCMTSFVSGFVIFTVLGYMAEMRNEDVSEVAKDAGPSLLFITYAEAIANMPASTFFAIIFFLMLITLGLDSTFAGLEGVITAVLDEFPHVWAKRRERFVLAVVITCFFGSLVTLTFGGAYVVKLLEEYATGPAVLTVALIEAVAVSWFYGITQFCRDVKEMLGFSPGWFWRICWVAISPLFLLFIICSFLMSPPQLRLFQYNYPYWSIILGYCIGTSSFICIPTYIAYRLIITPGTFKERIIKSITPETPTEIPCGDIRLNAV

[8] = target: Delta-type opioid receptor (Homo sapiens) (UniProt P41143); assay: Binding affinity to delta opioid receptor (unknown origin)
Sequence of Delta-type opioid receptor (Homo sapiens) (P41143 whole entry): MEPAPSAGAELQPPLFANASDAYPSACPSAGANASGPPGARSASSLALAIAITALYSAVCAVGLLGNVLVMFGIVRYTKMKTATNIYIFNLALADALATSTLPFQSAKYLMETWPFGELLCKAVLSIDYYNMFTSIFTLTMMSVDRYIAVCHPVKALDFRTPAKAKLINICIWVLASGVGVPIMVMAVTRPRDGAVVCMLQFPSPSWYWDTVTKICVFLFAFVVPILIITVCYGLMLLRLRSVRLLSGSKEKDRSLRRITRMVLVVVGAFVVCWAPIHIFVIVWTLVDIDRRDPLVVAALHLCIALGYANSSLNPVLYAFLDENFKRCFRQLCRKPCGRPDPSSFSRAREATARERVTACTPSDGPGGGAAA

[9] = target: Alpha-2A adrenergic receptor (Homo sapiens) (UniProt P08913); assay: Binding affinity to alpha2A receptor (unknown origin)
[10] = target: Histamine H1 receptor (Homo sapiens) (UniProt P35367); assay: Binding affinity to histamine H1 receptor (unknown origin)
[11] = target: Kappa-type opioid receptor (Homo sapiens) (UniProt P41145); assay: Binding affinity to kappa opioid receptor (unknown origin)
[12] = target: Alpha-1A adrenergic receptor (Homo sapiens) (UniProt P35348); assay: Binding affinity to alpha1A receptor (unknown origin)
Sequence of Alpha-1A adrenergic receptor (Homo sapiens) (P35348 whole entry): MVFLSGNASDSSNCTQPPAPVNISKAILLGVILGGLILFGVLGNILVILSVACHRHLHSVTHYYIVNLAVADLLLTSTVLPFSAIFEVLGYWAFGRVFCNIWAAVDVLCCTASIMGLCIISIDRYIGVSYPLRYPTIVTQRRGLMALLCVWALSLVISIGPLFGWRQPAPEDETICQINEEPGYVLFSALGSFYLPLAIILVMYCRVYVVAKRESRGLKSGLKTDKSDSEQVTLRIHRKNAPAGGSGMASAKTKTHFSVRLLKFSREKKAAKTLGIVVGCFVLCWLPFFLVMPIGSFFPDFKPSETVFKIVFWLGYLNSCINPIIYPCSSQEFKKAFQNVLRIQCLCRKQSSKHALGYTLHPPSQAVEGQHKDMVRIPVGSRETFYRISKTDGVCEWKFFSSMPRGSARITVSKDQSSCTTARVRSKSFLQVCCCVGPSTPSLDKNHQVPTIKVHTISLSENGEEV

[13] = target: Sodium-dependent noradrenaline transporter (Homo sapiens) (UniProt P23975); assay: Binding affinity to norepinephrine transporter (unknown origin)
[14] = Induction of motor coordination impairment in CD1 mouse assessed as latency to fall at 20 mg/kg, ip measured upto 180 mins by rotarod test; format: organism-based; settings: in vivo, 3 h
In short: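 Mice were dosed at 20 mg/kg ip, with vehicle and pregabalin groups run in the same paradigm. Latency to fall from the elevated rotating drum was recorded at 30, 120 and 180 min after administration.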

Mus musculus = assay: Analgesic activity in CD1 mouse model of capsaicin-induced mechanical hypersensitivity assessed as reduction in mechanical hypersensitivity at 20 mg/kg, ip administered 30 mins prior to capsaicin stimulation and measured after 15 mins; format: functional; design: scale not given: the % may be the effect or the level left; settings: time 45 min, 0.75 h
In short: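 Male CD1 mice, 8–12 per group, given 20 mg/kg ip alongside vehicle and pregabalin comparator groups. Capsaicin test read out as percentage reduction in capsaicin-induced mechanical hypersensitivity.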

[15] = Metabolic stability in human liver microsomes assessed as intrinsic clearance per mg protein at 1 uM measured upto 60 mins in presence of NADPH generating system by UPLC-MS/MS analysis; format: ADME, Microsome; settings: read-out: CLH
[16] = Metabolic stability in rat liver microsomes assessed as intrinsic clearance per mg protein at 1 uM measured upto 60 mins in presence of NADPH generating system by UPLC-MS/MS analysis; format: ADME, Microsome; settings: read-out: CLH
[17] = target: Voltage-gated inwardly rectifying potassium channel KCNH2 (Homo sapiens, UniProt Q12809); assay: Inhibition of human ERG
CYP2C9 = CYP2C9 (Homo sapiens, UniProt P11712); assay: Inhibition of CYP2C9 (unknown origin) at 1 uM relative to control; format: ADME
In short: (§1)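 Recombinant human CYP isoforms (1A2, 2C9, 2C19, 2D6) were each tested with compound at 1 μM. Read-out is percent inhibition.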

[18] = Lipophilicity, logP of compound; format: physicochemical; settings: octanol/water
CYP1A2 = CYP1A2 (Homo sapiens, UniProt P05177); assay: Inhibition of CYP1A2 (unknown origin) at 1 uM relative to control; format: ADME; in short: as §1
CYP2D6 = CYP2D6 (Homo sapiens, UniProt P10635); assay: Inhibition of CYP2D6 (unknown origin) at 1 uM relative to control; format: ADME; in short: as §1
CYP2C19 = CYP2C19 (Homo sapiens, UniProt P33261); assay: Inhibition of CYP2C19 (unknown origin) at 1 uM relative to control; format: ADME; in short: as §1
[19] = AUC(0 to t) in CD1 mouse at 20 mg/kg, ip measured upto 24 hrs by UPLC-MS/MS analysis; format: ADME, organism-based; design: route intraperitoneal, dose 20 mg/kg, time <=24; settings: in vivo
[20] = Permeability of compound in human Caco2 cells; format: ADME, cell-based; settings: Caco-2, read-out: permeability
[21] = Lipophilicity, logD of compound at pH 7.4; format: physicochemical; settings: buffer
[22] = Efflux ratio of permeability in human Caco2 cells; format: ADME, cell-based; settings: Caco-2
[23] = Cmax in CD1 mouse at 20 mg/kg, ip measured upto 24 hrs by UPLC-MS/MS analysis; format: ADME, organism-based; design: route intraperitoneal, dose 20 mg/kg, time <=24; settings: in vivo
In short: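 Male CD1 mice given a single ip dose of 20 mg/kg. Cmax was taken from the plasma concentration profile.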

[24] = Metabolic stability in mouse liver microsomes assessed as intrinsic clearance per mg protein at 1 uM measured upto 60 mins in presence of NADPH generating system by UPLC-MS/MS analysis; format: ADME, Microsome; settings: read-out: CLH

Row | SMILES | inhibition at 0.5 h, 1 µM (CYP3A4) | Ki [1] | other results
1 | CCCC(c1nc2cccc(Br)c2c(=O)n1CC)N1C[C@@H](C)N[C@@H](C)C1 (stereo partly drawn) | 95% | 66 nM | –
2 | COCCn1c(CN2CCNCC2)nc2ccccc2c1=O | 6% | > 10000 nM | inhibition [2]: < 50%
3 | CCCC(c1nc2ccccc2c(=O)n1Cc1ccco1)N1C[C@@H](C)N[C@@H](C)C1 (stereo partly drawn) | 99% | 230 nM | –
4 | CCC[C@@H](c1nc2ccncc2c(=O)n1CC)N1CCN[C@@H](C)C1 | 44% | > 1000 nM | –
5 | CCC[C@H](c1nc2ccc(Br)cc2c(=O)n1CC)N1CCN[C@@H](CC)C1 | 97% | 123 nM | –
6 | CCC[C@@H](c1nc2ccc(Br)cc2c(=O)n1CC)N1CCN[C@@H](C)C1 | 33% | 479 nM | –
7 | CCC(c1nc2ccccc2c(=O)n1CCOC)N1C[C@@H](C)N[C@@H](C)C1 (stereo partly drawn) | 86% | 761 nM | –
8 | CCC[C@@H](c1nc2ccncc2c(=O)n1CC)N1CCN[C@H](C)C1 | 15% | > 1000 nM | –
9 | CCCC(c1nc2cc(-c3ccncc3)ccc2c(=O)n1CC)N1C[C@@H](C)N[C@@H](C)C1 (stereo partly drawn) | 97% | 18 nM | –
10 | CCCC(c1nc2ccc(C#N)cc2c(=O)n1CC)N1C[C@@H](C)N[C@@H](C)C1 (stereo partly drawn) | 70% | 288 nM | –
11 | CCC[C@H](c1nc2ccc(Br)cc2c(=O)n1CC)N1CCN[C@H](C)C1 | 51% | 16 nM | Activity (Mu-type opioid receptor): Active; Activity [3]: Active; Activity [4]: Active; Activity [5]: Active; Activity [6]: Active; Activity [7]: Active; Activity [8]: Active; Activity [9]: Active; Activity [10]: Active; Activity [11]: Active; Activity [12]: Active; Activity [13]: Active
12 | CCCCC(c1nc2ccccc2c(=O)n1CCOC)N1C[C@@H](C)N[C@@H](C)C1 (stereo partly drawn) | 97% | 1340 nM | –
13 | CCCC(c1nc2ccccc2c(=O)n1CCOC)N1C[C@@H](C)N[C@@H](C)C1 (stereo partly drawn) | 94% | 241 nM | –
14 | CCCC(c1nc2ccc(Br)cc2c(=O)n1CC)N1CCNCC1 (stereo not drawn) | 65% | 76 nM | –
15 | CCC[C@H](c1nc2ccncc2c(=O)n1CC)N1CCN[C@@H](C)C1 | 56% | 27 nM | –
16 | COCCn1c(C(C)N2CCNCC2)nc2ccccc2c1=O (stereo not drawn) | 0% | 4900 nM | –
17 | CCC[C@H](c1nc2ccc(Br)cc2c(=O)n1CC)N1C[C@@H](C)N[C@@H](C)C1 | 94% | 8 nM | –
18 | CCC[C@@H](c1nc2ccc(Br)cc2c(=O)n1CC)N1C[C@@H](C)N[C@@H](C)C1 | 88% | 2900 nM | –

Row | SMILES | inhibition at 0.5 h, 1 µM (CYP3A4) | Ki [1] | other results
19 | CCC(c1nc2ccccc2c(=O)n1CCOC)N1CCNCC1 (stereo not drawn) | 37% | 1810 nM | –
20 | CCCC(c1nc2ccccc2c(=O)n1CCOC)N1CCNCC1 (stereo not drawn) | 67% | 638 nM | –
21 | CCC[C@H](c1nc2ccc(Br)cc2c(=O)n1CC)N1CCNC(C)(C)C1 | 72% | 1580 nM | –
22 | CCCC(c1nc2ccc(Br)cc2c(=O)n1CC)N1C[C@@H](C)N[C@@H](C)C1 (stereo partly drawn) | 95% | 16 nM | –
23 | CCC[C@H](c1nc2ccc(Br)cc2c(=O)n1CC)N1CCN[C@@H](C)C1 | 73% | 91 nM | Ki (Mu-type opioid receptor): 157 nM; Activity [3]: Active; Activity [4]: Active; Activity [5]: Active; Activity [6]: Active; Activity [7]: Active; Activity [8]: Active; Activity [9]: Active; Activity [10]: Active; Activity [11]: Active; Activity [12]: Active; Activity [13]: Active
24 | CCC[C@@H](c1nc2ccc(Br)cc2c(=O)n1CC)N1CCN[C@H](C)C1 | 21% | > 1000 nM | –
25 | CC(C)C[C@H](CN)CC(=O)O [PREGABALIN] | 43% | – | Activity [14]: Toxic; Activity (Mus musculus): 34%
26 | CCCC(c1nc2ccc(-c3ccncc3)cc2c(=O)n1CC)N1C[C@@H](C)N[C@@H](C)C1 (stereo partly drawn) | 92% | 38 nM | –
27 | CCCC(c1nc2ccc(NCC)cc2c(=O)n1CC)N1C[C@@H](C)N[C@@H](C)C1 (stereo partly drawn) | 69% | 44 nM | –
28 | COCCn1c(C(CC2CC2)N2C[C@@H](C)N[C@@H](C)C2)nc2ccccc2c1=O (stereo partly drawn) | 94% | 413 nM | –
29 | CCCC(c1nc2ccccc2c(=O)n1CC)N1C[C@@H](C)N[C@@H](C)C1 (stereo partly drawn) | 85% | 36 nM | –
30 | CCC[C@H](c1nc2ccncc2c(=O)n1CC)N1CCN[C@H](C)C1 | 46% | 6 nM | microsomal CLint at 1 µM [15]: 2.6 µL/min/mg; microsomal CLint at 1 µM [16]: 3.9 µL/min/mg; IC50 [17]: > 10000 nM; inhibition at 1 µM (CYP2C9): < 50%; logP [18]: 2.22; inhibition at 1 µM (CYP1A2): < 50%; Activity [14]: Non-Toxic; inhibition at 1 µM (CYP2D6): < 50%; inhibition at 1 µM (CYP2C19): < 50%; AUC(0-t) at 24 h [19]: 8050 ng·h/mL; Papp [20]: 4.3 ×10⁻⁶ cm/s; logD [21]: 0.49; efflux ratio [22]: 5.4; Activity (Mus musculus): 69%; Cmax [23]: 3070 ng/mL; microsomal CLint at 1 µM [24]: 4.1 µL/min/mg
31 | CCCC(c1nc2c(Br)cccc2c(=O)n1CC)N1C[C@@H](C)N[C@@H](C)C1 (stereo partly drawn) | – | > 1000 nM | –
32 | CCCC(c1nc2ccccc2c(=O)n1C)N1C[C@@H](C)N[C@@H](C)C1 (stereo partly drawn) | 80% | 73 nM | –
33 | CCCC(c1nc2ccc(Br)cc2c(=O)n1CC)N1CCC(NC)CC1 (stereo not drawn) | 83% | 436 nM | –
34 | CCC(c1nc2ccccc2c(=O)n1CCCOC)N1C[C@@H](C)N[C@@H](C)C1 (stereo partly drawn) | – | > 10000 nM | inhibition [2]: < 50%
35 | CCCC(c1nc2ccccc2c(=O)n1Cc1ccccc1)N1C[C@@H](C)N[C@@H](C)C1 (stereo partly drawn) | 98% | 4820 nM | –
36 | CCCC(c1nc2cc(Br)ccc2c(=O)n1CC)N1C[C@@H](C)N[C@@H](C)C1 (stereo partly drawn) | 97% | 15 nM | –
